Measured values from ChEMBL document CHEMBL1287677, “Antimalarial histone deacetylase inhibitors containing cinnamate or NSAID components” (Bioorg Med Chem Lett, 2010).
The source made the active and inactive calls. No cut-off for these calls is given here.

Assays:
Plasmodium falciparum = assay: Antimalarial activity against drug-sensitive ring-stage Plasmodium falciparum 3D7 infected in human O+ erythrocytes assessed as inhibition of parasite growth by [3H]hypoxanthine incorporation assay; type: functional, organism-based
[1] = molecular target: T1, Histone deacetylase (Plasmodium falciparum 3D7) (UniProt Q7K6A1); assay: Inhibition of trophozoite stage of Plasmodium falciparum 3D7 HDAC1 in infected-human erythrocytes assessed as histone H4 hyperacetylation at 20 to 100 nM after 3.5 hrs by Western blot analysis; type: cell-based
T1 sequence (whole entry): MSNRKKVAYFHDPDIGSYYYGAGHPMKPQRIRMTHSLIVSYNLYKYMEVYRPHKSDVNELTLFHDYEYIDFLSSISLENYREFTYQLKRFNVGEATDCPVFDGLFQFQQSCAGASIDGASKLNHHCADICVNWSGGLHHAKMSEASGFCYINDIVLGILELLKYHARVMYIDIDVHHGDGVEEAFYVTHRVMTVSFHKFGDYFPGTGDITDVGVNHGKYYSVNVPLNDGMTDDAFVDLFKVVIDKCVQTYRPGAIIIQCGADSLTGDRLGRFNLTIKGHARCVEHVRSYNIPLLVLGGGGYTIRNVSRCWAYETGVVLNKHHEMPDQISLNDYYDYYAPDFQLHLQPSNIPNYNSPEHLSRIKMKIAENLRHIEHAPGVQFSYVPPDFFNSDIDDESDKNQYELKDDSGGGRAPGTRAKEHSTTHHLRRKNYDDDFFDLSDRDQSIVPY
Method in brief: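 P. falciparum 3D7-infected erythrocytes exposed to 20 and 100 nM compound for 3.5 h. Vehicle controls (0.1% DMSO) sampled at start and at 3.5 h. Total protein extracted and run on 15% SDS–PAGE. Histone H4 hyperacetylation read by Western blot with polyclonal anti-tetra-acetyl histone H4 antiserum. Loading checked by Coomassie staining of a matched gel.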

NFF = assay: Cytotoxicity against human NFF after 96 hrs by sulforhodamine B assay; type: cell-based
[2] = Selectivity index, ratio of IC50 for human HeLa cells to IC50 for drug-sensitive ring-stage Plasmodium falciparum 3D7; type: toxicity, cell-based; conditions: read-out: Selectivity Index
[3] = Selectivity index, ratio of IC50 for human NFF to IC50 for drug-sensitive ring-stage Plasmodium falciparum 3D7
Method in brief: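 Ratio computed as NFF IC50 divided by 3D7 IC50. Each IC50 is the mean of three experiments.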

[4] = molecular target: T1, Histone deacetylase (Plasmodium falciparum 3D7); assay: (§1) Inhibition of Plasmodium falciparum 3D7 HDAC1 in infected-human erythrocytes assessed as histone H4 hyperacetylation after 1.5 hrs by SDS-PAGE analysis; type: cell-based
Histone deacetylase = molecular target: T2, Histone deacetylase (Plasmodium falciparum 3D7, UniProt Q7K6A1); assay: as §1; type: cell-based
T2 sequence (Q7K6A1 whole entry): T1 sequence (whole entry)

Structure (SMILES)	IC50 (Plasmodium falciparum)	IC90 (Plasmodium falciparum)	other results
O=C(/C=C/c1ccc(OC/C=C/c2ccccc2)cc1)N[C@@H](CCCCCC(=O)NO)C(=O)Nc1cccc2cccnc12	453 nM	827 nM	
O=C(/C=C/c1ccc(OCc2ccc(Br)cc2)cc1)N[C@@H](CCCCCC(=O)NO)C(=O)Nc1cccc2cccnc12	357 nM	687 nM	
CN(C)c1ccc(C(=O)N[C@@H](CCCCCC(=O)NO)C(=O)Nc2cccc3ccccc23)cc1	21 nM		
CC(C(=O)N[C@@H](CCCCCC(=O)NO)C(=O)Nc1cccc2cccnc12)c1ccc(-c2ccccc2)c(F)c1 (stereo partly specified)	42 nM	76 nM	
Cc1cccc(Nc2ccccc2C(=O)N[C@@H](CCCCCC(=O)NO)C(=O)Nc2cccc3cccnc23)c1C	51 nM	89 nM	
COc1cc(/C=C/C(=O)N[C@@H](CCCCCC(=O)NO)C(=O)Nc2cccc3cccnc23)cc(OC)c1OC	52 nM		
O=C(/C=C/c1ccc(Oc2ccccc2)cc1)N[C@@H](CCCCCC(=O)NO)C(=O)Nc1cccc2cccnc12	156 nM		
CC(C)CCOc1cccc(/C=C/C(=O)N[C@@H](CCCCCC(=O)NO)C(=O)Nc2cccc3cccnc23)c1	> 1000 nM	> 1000 nM	
O=C(/C=C/c1cccc(OC/C=C/c2ccccc2)c1)N[C@@H](CCCCCC(=O)NO)C(=O)Nc1cccc2cccnc12	400 nM	805 nM	
C[C@@H]1CC[C@H]2[C@@H](C)C(=O)O[C@@H]3O[C@@]4(C)CC[C@@H]1[C@]32OO4			inhibition [1]: inactive
CC(C)CCOc1ccc(/C=C/C(=O)N[C@@H](CCCCCC(=O)NO)C(=O)Nc2cccc3cccnc23)cc1	217 nM	536 nM	
CCCCOc1ccc(/C=C/C(=O)N[C@@H](CCCCCC(=O)NO)C(=O)Nc2cccc3cccnc23)cc1	184 nM	373 nM	
CC(C(=O)N[C@@H](CCCCCC(=O)NO)C(=O)Nc1cccc2cccnc12)c1ccc(N2Cc3ccccc3C2=O)cc1 (stereo partly specified)	32 nM	65 nM	
CC1=C(CC(=O)N[C@@H](CCCCCC(=O)NO)C(=O)Nc2cccc3cccnc23)c2cc(F)ccc2C1=Cc1ccc(S(C)=O)cc1 (stereo partly specified)	35 nM	35 nM	
CN(C)c1ccc(C(=O)N[C@@H](CCCCCC(=O)NO)C(=O)Nc2ccccc2Cc2ccccc2)cc1	5 nM		inhibition [1]: Active
COc1ccc(CCNC(=O)[C@H](CCCCCC(=O)NO)NC(=O)c2ccc(N(C)C)cc2)cc1OC	101 nM		
COc1ccc2cc([C@H](C)C(=O)N[C@@H](CCCCCC(=O)NO)C(=O)Nc3cccc4cccnc34)ccc2c1	14 nM	24 nM	IC50 (NFF): 169 nM; selectivity ratio [2]: 17; Selectivity Index [3]: 12; inhibition [1]: Active
O=C(CCCCC[C@H](NC(=O)c1cc2ccccc2[nH]1)C(=O)Nc1cccc2cccnc12)NO			inhibition [4]: Dose-dependent effect; IC50 (Histone deacetylase): 78 nM
COc1ccc(/C=C/C(=O)N[C@@H](CCCCCC(=O)NO)C(=O)Nc2cccc3cccnc23)cc1OC	34 nM	61 nM	
CN(C)c1ccc(C(=O)N[C@@H](CCCCCC(=O)NO)C(=O)Nc2cccc3cccnc23)cc1			selectivity ratio [2]: 17; Selectivity Index [3]: 30
COc1cc(/C=C/C(=O)N[C@@H](CCCCCC(=O)NO)C(=O)Nc2cccc3cccnc23)cc(OC)c1O	14 nM	26 nM	
O=C(/C=C/c1ccco1)N[C@@H](CCCCCC(=O)NO)C(=O)Nc1cccc2cccnc12	15 nM	27 nM	
COc1ccc2[nH]c(C)c(CC(=O)N[C@@H](CCCCCC(=O)NO)C(=O)Nc3cccc4cccnc34)c2c1	13 nM	22 nM	IC50 (NFF): 260 nM; selectivity ratio [2]: 17; Selectivity Index [3]: 20; inhibition [1]: Active
Cc1ccc(C(=O)c2ccc(CC(=O)N[C@@H](CCCCCC(=O)NO)C(=O)Nc3cccc4cccnc34)n2C)cc1	47 nM	102 nM	
O=C(/C=C/c1ccccc1)N[C@@H](CCCCCC(=O)NO)C(=O)Nc1cccc2cccnc12			inhibition [4]: Dose-dependent effect; IC50 (Histone deacetylase): 87 nM
CC(C)c1ccc(NC(=O)[C@H](CCCCCC(=O)NO)NC(=O)c2ccc(N(C)C)cc2)cc1	22 nM		
O=C(/C=C/c1cccc(Br)c1)N[C@@H](CCCCCC(=O)NO)C(=O)Nc1cccc2cccnc12	50 nM		
O=C(CCCCC[C@H](NC(=O)c1ccccc1O)C(=O)Nc1cccc2cccnc12)NO	115 nM	214 nM	
Cc1ccc(COc2ccc(/C=C/C(=O)N[C@@H](CCCCCC(=O)NO)C(=O)Nc3cccc4cccnc34)cc2)cc1	153 nM	375 nM	
O=C(CCCCC[C@H](NC(=O)Cc1ccccc1Nc1c(Cl)cccc1Cl)C(=O)Nc1cccc2cccnc12)NO	65 nM	119 nM	
